Data on 73 sequences can be found in the array DNA melting data of Ke et al. (doi:10.1101/2024.01.08.574731).

Series [1] can be described thus: folding enthalpy; higher = less favourable; fluorescence melt of hairpins on a sequencing array, two-state fit. As to conditions: sodium 0.088 M. Put shortly:
(§1)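 Folding enthalpy and melting temperature come from bootstrapped two-state fits to Cy3 fluorescence of library hairpins carrying annealed Cy3 and quencher oligos on a sequenced MiSeq flow cell. Imaging was done in 50 mM Na-HEPES pH 8.0, 25 mM NaCl, stepping by 2.5 °C up to 60 °C, and signals were normalised to pre-quench Cy3 and to control constructs. Results of four replicates were combined by inverse variance, and fitted temperatures were raised by 9.35 °C to match UV melts.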

Series [2] is described as follows: melting temperature; fluorescence melt of hairpins on a sequencing array, two-state fit, raised by 9.35 °C to match UV melts. As to conditions: sodium 0.088 M. The procedure, abridged:
as §1

With GTTCGGAAACGAAC (((((....))))), the folding enthalpy in series [1] is -25.9 kcal/mol. Further, in series [2], the Tm turned out to be 56 °C.
The corresponding values for GTTCGGGCGAAAGCCAAC (((..(((....)))))) are -10.7 kcal/mol and 26.2 °C.
With GTTCGGGGAAACTCGGAC ((.((.(....).)).)), the folding enthalpy in series [1] is -25.6 kcal/mol. In series [2], the Tm is 39 °C.
As for GTTCGTCGAAAGACAAAC (((.(((....))).))), the folding enthalpy in series [1] was -16.6 kcal/mol. Further, in series [2], the Tm came out at 41.2 °C.
Take GTTCGTGGAAACACGAAC (((((((....))))))): the folding enthalpy in series [1] is -39.4 kcal/mol. In addition, in series [2], the Tm was 65.8 °C.
The corresponding values for GTTCGTGGAAACACGAGC (.(((((....))))).) are -21.5 kcal/mol and 52.7 °C.
In the case of GTTCTAGGAAACTGGAAC ((((.((....)).)))), the folding enthalpy in series [1] was -28.7 kcal/mol. In series [2], the Tm worked out at 42.2 °C.
In the same order, the values of GTTCTCCGAAAGGAAAC (((.(((....)))))) are -16 kcal/mol and 35.8 °C.
In the same order, the values of GTTCTCGAAAGAGATAAC ((((((....)))..))) are -13.9 kcal/mol and 28.8 °C.
Regarding GTTCTCGAAAGAGTAAC ((((((....))).))), in series [1], the folding enthalpy is -18.5 kcal/mol. In addition, the Tm in series [2] is 34.9 °C.
The corresponding values for GTTCTGGGAAACCGGAAC ((((.((....)).)))) are -41.5 kcal/mol and 50.9 °C.
Take GTTCTTGGAAACAAGAGC (.(((((....))))).): the folding enthalpy in series [1] was -19.6 kcal/mol. The Tm in series [2] worked out at 41.5 °C.
The corresponding values for GTTGAACGAAAGTTGAAC (((.(((....))).))) are -25.9 kcal/mol and 38.1 °C.
With GTTGAAGGAAACTTCAGC (.(((((....))))).), the folding enthalpy in series [1] was -23 kcal/mol. Moreover, in series [2], the Tm amounted to 41.4 °C.
As for GTTGAAGGAAACTTCGAC ((.((((....)))).)), the folding enthalpy in series [1] is -32.5 kcal/mol. Moreover, the Tm in series [2] came out at 44.9 °C.
In the same order, the values of GTTGACGAAAGTCCAAC ((((((....))).))) are -17.7 kcal/mol and 40.9 °C.
For GTTGACGAAAGTCTAAAC ((((((....)))..))), in series [1], the folding enthalpy is -12.8 kcal/mol. In addition, in series [2], the Tm stood at 30.4 °C.
With GTTGACGCGAAAGCGAAC (((..(((....)))))), the folding enthalpy in series [1] was -12.9 kcal/mol. The Tm in series [2] was 39 °C.
In the case of GTTGACGGAAACGTTAGC (.(.(((....))).).), in series [1], the folding enthalpy is -7.85 kcal/mol. The Tm in series [2] amounted to 29.9 °C.
As for GTTGAGCGAAAGCTAAC (((.(((....)))))), the folding enthalpy in series [1] is -15.2 kcal/mol. Also, the Tm in series [2] came to 39.8 °C.
The corresponding values for GTTGAGGGAAACTTCAGC (.(((.(....).))).) are -16.6 kcal/mol and 31.7 °C.
Regarding GTTGAGGGAAACTTCGAC ((.((.(....).)).)), the folding enthalpy in series [1] is -20.3 kcal/mol. Also, the Tm in series [2] amounted to 31.5 °C.
The corresponding values for GTTGATGGAAACACCAAC ((((.((....)).)))) are -30.2 kcal/mol and 37 °C.
Take GTTGCACGAAAGTGAAAC (((.(((....))).))): in series [1], the folding enthalpy was -31.5 kcal/mol. Moreover, in series [2], the Tm amounted to 51.8 °C.
Regarding GTTGCAGGAAACTGCAAC (((((((....))))))), the folding enthalpy in series [1] was -39.6 kcal/mol. In addition, in series [2], the Tm is 68 °C.
On to GTTGCAGGAAACTGTAAC (((.(((....))).))), for which the folding enthalpy in series [1] was -29.8 kcal/mol. The Tm in series [2] turned out to be 45.8 °C.
GTTGCAGGAAACTGTGAC ((..(((....)))..)): in series [1], the folding enthalpy was -29.9 kcal/mol. For the same sequence, the Tm in series [2] was determined as 37.9 °C.
For GTTGCCCGAAAGGGAAAC (((.(((....))).))), the folding enthalpy in series [1] is -32.2 kcal/mol. The Tm in series [2] is 56.4 °C.
In the same order, the values of GTTGCCGAAAGGCAAAAC ((((((....)))..))) are -9.67 kcal/mol and 42.5 °C.
The corresponding values for GTTGCCGAAAGGCAAAC ((((((....))).))) are -11.6 kcal/mol and 58 °C.
In the same order, the values of GTTGCCGAAAGGCGGAAC ((((((....)))..))) are -7.95 kcal/mol and 32.8 °C.
Consider GTTGCCGAAAGGCGTAAC ((((((....)))..))), for which, in series [1], the folding enthalpy was -9.66 kcal/mol. Also, in series [2], the Tm was 34.7 °C.
In the same order, the values of GTTGCCGAAAGGCTGAAC ((((((....)))..))) are -9.17 kcal/mol and 31.4 °C.
As to GTTGCCGAAAGGCTTAAC ((((((....)))..))), the folding enthalpy in series [1] was -8.96 kcal/mol. Besides, the Tm in series [2] came out at 26.6 °C.
GTTGCCGGAAACAGCAAC (((((.(....).))))): in series [1], the folding enthalpy is -27.4 kcal/mol. Further, the Tm in series [2] came out at 46.9 °C.
The corresponding values for GTTGCCGGAAACGGCGAC ((.((((....)))).)) are -20.1 kcal/mol and 64.1 °C.
In the same order, the values of GTTGCCGGAAACGGTAGC (.(.(((....))).).) are -17.2 kcal/mol and 39.7 °C.
On to GTTGCGGCGAAAGCCAAC (((..(((....)))))), for which the folding enthalpy in series [1] is -14.7 kcal/mol. Besides, the Tm in series [2] was 37.8 °C.
In the same order, the values of GTTGCGGGAAACCGCGAC ((.((((....)))).)) are -31 kcal/mol and 60.7 °C.
The corresponding values for GTTGCGGGAAACTGCAAC (((((.(....).))))) are -38.5 kcal/mol and 56.2 °C.
The corresponding values for GTTGCGTCGAAAGACAAC (((..(((....)))))) are -13.8 kcal/mol and 30.3 °C.
Consider GTTGCTACGAAAGTAAAC (((..(((....)))))), for which, in series [1], the folding enthalpy is -9.44 kcal/mol. Besides, the Tm in series [2] turned out to be 28.6 °C.
In the same order, the values of GTTGCTCGAAAGAGTAAC (((.(((....))).))) are -35.1 kcal/mol and 52.4 °C.
For the sequence GTTGCTGGAAACGGTAAC (((.(.(....).).))), in series [1], the folding enthalpy was -16.4 kcal/mol. Besides, in series [2], the Tm was found to be 33.7 °C.
In the same order, the values of GTTGGACGAAAGTCAAC (((.(((....)))))) are -17.5 kcal/mol and 48.6 °C.
For the sequence GTTGGAGCGAAAGCTAAC (((..(((....)))))), the folding enthalpy in series [1] was -21.4 kcal/mol. Also, the Tm in series [2] came out at 36.9 °C.
As to GTTGGAGGAAACCCCAAC (((((.(....).))))), the folding enthalpy in series [1] is -35.2 kcal/mol. In series [2], the Tm worked out at 44.5 °C.
As to GTTGGAGGAAACTCCAGC (.(((((....))))).), the folding enthalpy in series [1] is -21.1 kcal/mol. Also, the Tm in series [2] was found to be 47.6 °C.
As for GTTGGAGGAAACTCTGAC ((..(((....)))..)), in series [1], the folding enthalpy was -21 kcal/mol. In addition, the Tm in series [2] was 34 °C.
In the same order, the values of GTTGGCCCGAAAGGGAAC (((..(((....)))))) are -18.8 kcal/mol and 45.3 °C.
The corresponding values for GTTGGCCGAAAGGCAAC (((.(((....)))))) are -16.8 kcal/mol and 53.9 °C.
Turning to GTTGGCGAAAGCCCGAAC ((((((....)))..))), the folding enthalpy in series [1] is -9.07 kcal/mol. For the same sequence, the Tm in series [2] was 24.2 °C.
In the same order, the values of GTTGGCGAAAGCCGAAAC ((((((....)))..))) are -8.56 kcal/mol and 38.2 °C.
For GTTGGCGAAAGCCTGAAC ((((((....)))..))), in series [1], the folding enthalpy was -8.07 kcal/mol. Further, in series [2], the Tm worked out at 30.9 °C.
Turning to GTTGGCGCGAAAGCGAAC (((..(((....)))))), the folding enthalpy in series [1] is -12.9 kcal/mol. The Tm in series [2] is 45.9 °C.
Turning to GTTGGCGGAAACGTCAGC (.((.((....)).)).), the folding enthalpy in series [1] is -21.6 kcal/mol. The Tm in series [2] stood at 42.3 °C.
Consider GTTGGCTCGAAAGAGAAC (((..(((....)))))), for which the folding enthalpy in series [1] is -17.1 kcal/mol. In series [2], the Tm amounted to 34.9 °C.
In the same order, the values of GTTGGGGGAAACTCCAAC (((((.(....).))))) are -41.2 kcal/mol and 50.4 °C.
In the same order, the values of GTTGGGGGAAACTCCGAC ((.((.(....).)).)) are -25.9 kcal/mol and 41.6 °C.
In the same order, the values of GTTGGGTCGAAAGACAAC (((..(((....)))))) are -18.2 kcal/mol and 38.1 °C.
GTTGGTGGAAACACCAGC (.(((((....))))).): in series [1], the folding enthalpy is -21.5 kcal/mol. Moreover, the Tm in series [2] is 50.6 °C.
In the case of GTTGGTGGAAACACCGAC ((.((((....)))).)), the folding enthalpy in series [1] is -39 kcal/mol. Also, the Tm in series [2] was 53.4 °C.
In the case of GTTGTAACGAAAGTTAAC (((..(((....)))))), the folding enthalpy in series [1] was -26.1 kcal/mol. Further, in series [2], the Tm was 37.9 °C.
Consider GTTGTAGGAAACTACGAC ((.((((....)))).)), for which the folding enthalpy in series [1] was -26 kcal/mol. Moreover, the Tm in series [2] amounted to 45.8 °C.
The corresponding values for GTTGTAGGAAACTGCAAC ((((.((....)).)))) are -17.8 kcal/mol and 46.9 °C.
In the same order, the values of GTTGTCGAAAGACCCAAC ((((((....)))..))) are -11.1 kcal/mol and 26.6 °C.
In the same order, the values of GTTGTCGAAAGACGCAAC ((((((....)))..))) are -9.32 kcal/mol and 31.9 °C.
On to GTTGTCGGAAACGACAGC (.(((((....))))).), for which the folding enthalpy in series [1] was -24 kcal/mol. Further, the Tm in series [2] worked out at 55.7 °C.
Turning to GTTGTCGGAAACGACGAC ((.((((....)))).)), the folding enthalpy in series [1] was -24.8 kcal/mol. In series [2], the Tm was found to be 55.1 °C.
In the case of GTTGTGCGAAAGCAAAAC (((.(((....))).))), the folding enthalpy in series [1] was -24 kcal/mol. In series [2], the Tm was found to be 48.7 °C.
In the case of GTTGTGGGAAACCACAGC (.(((((....))))).), the folding enthalpy in series [1] is -20 kcal/mol. The Tm in series [2] was determined as 49.7 °C.
Consider GTTGTGGGAAACCGCAAC ((((.((....)).)))), for which, in series [1], the folding enthalpy is -43 kcal/mol. The Tm in series [2] is 53.8 °C.
The corresponding values for GTTGTGGGAAACTACAGC (.(((.(....).))).) are -16.8 kcal/mol and 32 °C.
